Here are results for eleven compounds from ChEMBL document CHEMBL4814057, “4-4-(Anilinomethyl)-3-[4-(trifluoromethyl)phenyl]-1H-pyrazol-1-ylbenzoic acid derivatives as potent anti-gram-positive bacterial agents” (Eur J Med Chem, 2021).

The subject of assay [1] is Enterococcus faecium. The experiment in a line: Antimicrobial activity against vancomycin-resistant Enterococcus faecium ATCC 700221 assessed as bacterial growth inhibitions by CLSI protocol based microdilution method. Type of assay: functional. (In broth dilution the organism is exposed to a series of concentrations in liquid medium.)
In assay [2] the test system is Staphylococcus aureus. The experiment in a line: Antimicrobial activity against methicillin-resistant Staphylococcus aureus ATCC 33591 assessed as bacterial growth inhibitions by CLSI protocol based microdilution method. The assay is classed as functional.
In assay [3] the test system is Staphylococcus aureus. The experiment in a line: Antimicrobial activity against methicillin-susceptible Staphylococcus aureus ATCC 25923 assessed as bacterial growth inhibitions by CLSI protocol based microdilution method. The assay is classed as functional.
Assay [4] concerns Staphylococcus aureus. The experiment in a line: Antimicrobial activity against methicillin-resistant Staphylococcus aureus ATCC 33592 assessed as bacterial growth inhibitions by CLSI protocol based microdilution method. Type of assay: functional.
The subject of assay [5] is Bacillus subtilis. The experiment in a line: Antimicrobial activity against Bacillus subtilis ATCC 6623 assessed as bacterial growth inhibitions by CLSI protocol based microdilution method. The assay is classed as functional. A digest of the protocol: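 Broth microdilution starting at 50 µg/ml with 2-fold serial dilutions; run in triplicate.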
Assay [6] concerns Staphylococcus aureus. The experiment in a line: Antimicrobial activity against antibiotic-resistant Staphylococcus aureus BM-2312 assessed as bacterial growth inhibitions by CLSI protocol based microdilution method. The assay is classed as functional.
The subject of assay [7] is Staphylococcus aureus. The experiment in a line: Antimicrobial activity against methicillin-resistant Staphylococcus aureus ATCC 700699 assessed as bacterial growth inhibitions by CLSI protocol based microdilution method. Type of assay: functional.
Assay [8] deals with Enterococcus faecalis. The experiment in a line: Antimicrobial activity against vancomycin-susceptible Enterococcus faecalis ATCC 29212 assessed as bacterial growth inhibitions by CLSI protocol based microdilution method.
Assay [9] deals with Staphylococcus epidermidis. The experiment in a line: Antimicrobial activity against methicillin-resistant Staphylococcus epidermidis ATCC 700296 assessed as bacterial growth inhibitions by CLSI protocol based microdilution method. The assay is classed as functional.

Values after ≈ are worked out from the molar mass of the structure shown. Active and inactive are the calls of the source.

By MIC is commonly meant the smallest concentration in the dilution series that meets the test's criterion for growth inhibition. `O=C(O)c1ccc(-n2cc(CNc3cccc(Cl)c3F)c(-c3ccc(C(F)(F)F)cc3)n2)cc1`: the MIC in assay [1] amounted to 0.78 µg/mL (≈ 1.59 µM); in [2], 1.56 µg/mL (≈ 3.18 µM); in assay [3], 1.56 µg/mL (≈ 3.18 µM); in assay [4] it was 1.56 µg/mL (≈ 3.18 µM); in assay [5] it was 0.78 µg/mL (≈ 1.59 µM); in assay [6] it was 0.78 µg/mL (≈ 1.59 µM). The MIC in assay [7] is 3.12 µg/mL (≈ 6.37 µM).
In the case of `O=C(O)c1ccc(-n2cc(CNc3ccc(Br)c(Cl)c3)c(-c3ccc(C(F)(F)F)cc3)n2)cc1`, the MIC is 0.78 µg/mL (≈ 1.42 µM) in assay [1]; 0.78 µg/mL (≈ 1.42 µM) in assay [2]; 0.78 µg/mL (≈ 1.42 µM) in assay [3]; 0.78 µg/mL (≈ 1.42 µM) in assay [4]; 0.78 µg/mL (≈ 1.42 µM) in [5]; 1.56 µg/mL (≈ 2.83 µM) in assay [8]. In addition, the MIC in assay [6], in assay [7] and in [9] was 0.78 µg/mL (≈ 1.42 µM) throughout.
As to `O=C(O)c1ccc(-n2cc(CNc3ccc(Cl)cc3)c(-c3ccc(C(F)(F)F)cc3)n2)cc1`, the MIC amounted to 1.56 µg/mL (≈ 3.31 µM) in assay [1]; 1.56 µg/mL (≈ 3.31 µM) in assay [2]; 1.56 µg/mL (≈ 3.31 µM) in assay [3]; 1.56 µg/mL (≈ 3.31 µM) in assay [4]; 0.78 µg/mL (≈ 1.65 µM) in [5]; 6.25 µg/mL (≈ 13.2 µM) in [8]. For the same compound, the minimum inhibitory concentration (MIC) in [6] stood at 1.56 µg/mL (≈ 3.31 µM); in [7], 1.56 µg/mL (≈ 3.31 µM); in assay [9] it was 3.12 µg/mL (≈ 6.61 µM).
In the case of `NS(=O)(=O)c1ccc(NCc2cn(-c3ccc(C(=O)O)cc3)nc2-c2ccc(C(F)(F)F)cc2)cc1`, the MIC entry in [1] and in assay [8] was “inactive” in each case. Moreover, the MIC in assay [2] came out at 50 µg/mL (≈ 96.8 µM); in assay [3] it was 50 µg/mL (≈ 96.8 µM); in assay [4] it was 50 µg/mL (≈ 96.8 µM); in assay [5], 50 µg/mL (≈ 96.8 µM); in assay [6], 50 µg/mL (≈ 96.8 µM); in [7], 0.39 µg/mL (≈ 0.755 µM). The minimal inhibitory concentration (MIC) in [9] was determined as 50 µg/mL (≈ 96.8 µM).
Take `O=C(O)c1ccc(-n2cc(CNc3cc(C(F)(F)F)cc(C(F)(F)F)c3)c(-c3ccc(C(F)(F)F)cc3)n2)cc1`: the minimum inhibitory concentration (MIC) in assay [1], in assay [2], in assay [3], in assay [4], in assay [5] and in [8] was 0.78 µg/mL (≈ 1.36 µM) throughout. In addition, the minimum inhibitory concentration (MIC) in assay [6] amounted to 0.78 µg/mL (≈ 1.36 µM); in assay [7], 0.78 µg/mL (≈ 1.36 µM); in assay [9], 1.56 µg/mL (≈ 2.72 µM).
Consider `O=C(O)c1ccc(-n2cc(CNc3ccc(Cl)c(Cl)c3)c(-c3ccc(C(F)(F)F)cc3)n2)cc1`, for which the MIC in assay [1], in [2], in assay [3], in [4], in assay [5] and in [6] was 0.78 µg/mL (≈ 1.54 µM) each time. Moreover, in assay [7], the minimum inhibitory concentration (MIC) amounted to 1.56 µg/mL (≈ 3.08 µM).
Take `O=C(O)c1ccc(-n2cc(CNc3ccc(F)c(Cl)c3)c(-c3ccc(C(F)(F)F)cc3)n2)cc1`: the minimal inhibitory concentration (MIC) in assay [1] amounted to 1.56 µg/mL (≈ 3.18 µM); in [2] it was 0.78 µg/mL (≈ 1.59 µM); in assay [3] it was 0.78 µg/mL (≈ 1.59 µM); in [4], 0.78 µg/mL (≈ 1.59 µM); in assay [5], 0.78 µg/mL (≈ 1.59 µM); in assay [8] it was 6.25 µg/mL (≈ 12.8 µM). For the same compound, the minimal inhibitory concentration (MIC) in assay [6] was 0.78 µg/mL (≈ 1.59 µM); in [7] it was 1.56 µg/mL (≈ 3.18 µM); in [9], 3.12 µg/mL (≈ 6.37 µM).
Regarding `O=C(O)c1ccc(-n2cc(CNc3cccc(OC(F)(F)F)c3)c(-c3ccc(C(F)(F)F)cc3)n2)cc1`, the MIC in assay [1] is 0.78 µg/mL (≈ 1.5 µM); in [2], 0.78 µg/mL (≈ 1.5 µM); in [3], 0.78 µg/mL (≈ 1.5 µM); in assay [4] it was 0.78 µg/mL (≈ 1.5 µM); in [5], 0.78 µg/mL (≈ 1.5 µM); in assay [8], 3.12 µg/mL (≈ 5.98 µM). For the same compound, the minimum inhibitory concentration (MIC) in assay [6] is 0.78 µg/mL (≈ 1.5 µM); in [7], 50 µg/mL (≈ 95.9 µM); in assay [9], 3.12 µg/mL (≈ 5.98 µM).
For `O=C(O)c1ccc(-n2cc(CNc3ccc(F)c(F)c3)c(-c3ccc(C(F)(F)F)cc3)n2)cc1`, the MIC in assay [1] was found to be 3.12 µg/mL (≈ 6.59 µM); in assay [2], 1.56 µg/mL (≈ 3.3 µM); in assay [3], 1.56 µg/mL (≈ 3.3 µM); in assay [4] it was 1.56 µg/mL (≈ 3.3 µM); in assay [8], 12.5 µg/mL (≈ 26.4 µM); in [6], 1.56 µg/mL (≈ 3.3 µM). Moreover, the MIC is 0.78 µg/mL (≈ 1.65 µM) in [7] and 6.25 µg/mL (≈ 13.2 µM) in assay [9].
Consider `O=C(O)c1ccc(-n2cc(CNc3ccc(Br)c(C(F)(F)F)c3)c(-c3ccc(C(F)(F)F)cc3)n2)cc1`, for which the minimal inhibitory concentration (MIC) in [1] stood at 0.78 µg/mL (≈ 1.33 µM); in assay [2], 0.78 µg/mL (≈ 1.33 µM); in assay [3] it was 3.12 µg/mL (≈ 5.34 µM); in assay [4] it was 3.12 µg/mL (≈ 5.34 µM); in assay [5] it was 3.12 µg/mL (≈ 5.34 µM); in [6], 3.12 µg/mL (≈ 5.34 µM). For the same compound, the MIC in assay [7] is 3.12 µg/mL (≈ 5.34 µM); in [9], 12.5 µg/mL (≈ 21.4 µM).
Turning to `O=C(O)c1ccc(-n2cc(CNc3ccc(Br)c(Cl)c3F)c(-c3ccc(C(F)(F)F)cc3)n2)cc1`, the MIC in [8] was 0.78 µg/mL (≈ 1.37 µM).
